From ChEMBL document CHEMBL1926656, “Cyclopeptide Alkaloids from Ziziphus apetala” (J Nat Prod, 2011)
Active and inactive are the calls of the source. The calls are words filed in the database; no cut-off is given here.

How the values were obtained:
[1] = tested on: HeLa; assay: Cytotoxicity against human HeLa cells; format: functional, cell-based
[2] = tested on: BGC-823; assay: Cytotoxicity against human BGC823 cells; format: functional, cell-based
[3] = target: 11-beta-hydroxysteroid dehydrogenase 1 (Homo sapiens, UniProt P28845); assay: Inhibition of human 11beta-HSD1 expressed in human HEK293 cells assessed as conversion of [3H]cortisone to [3H]cortisol by scintillation proximity assay; format: cell-based
Method in brief: (§1)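 Full-length human or mouse 11β-HSD1 cDNA in pcDNA3, stably expressed in HEK-293 cells selected with 700 μg/mL G418; microsomal fraction used as enzyme. Microsomes incubated with NADPH and [3H]cortisone; [3H]cortisol product captured by monoclonal antibody on protein A-coated SPA beads. Glycyrrhizinic acid positive control. IC50 as mean ± SD, n = 3.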

[4] = target: 11-beta-hydroxysteroid dehydrogenase 1 (Mus musculus, UniProt P50172); assay: Inhibition of mouse 11beta-HSD1 expressed in human HEK293 cells assessed as conversion of [3H]cortisone to [3H]cortisol by scintillation proximity assay; format: cell-based; method in brief: as §1
11-beta-hydroxysteroid dehydrogenase 1 (Mus musculus, UniProt P50172), sequence (P50172 whole entry): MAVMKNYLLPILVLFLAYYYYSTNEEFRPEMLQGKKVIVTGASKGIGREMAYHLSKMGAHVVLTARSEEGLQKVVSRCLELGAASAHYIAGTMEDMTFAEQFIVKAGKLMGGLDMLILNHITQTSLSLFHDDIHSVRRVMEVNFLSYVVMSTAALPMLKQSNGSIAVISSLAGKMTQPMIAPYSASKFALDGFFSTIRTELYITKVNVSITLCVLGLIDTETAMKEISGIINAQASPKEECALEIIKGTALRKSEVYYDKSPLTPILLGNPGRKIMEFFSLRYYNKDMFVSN

11-beta-hydroxysteroid dehydrogenase 1 (Homo sapiens, UniProt P28845), sequence (P28845 whole entry): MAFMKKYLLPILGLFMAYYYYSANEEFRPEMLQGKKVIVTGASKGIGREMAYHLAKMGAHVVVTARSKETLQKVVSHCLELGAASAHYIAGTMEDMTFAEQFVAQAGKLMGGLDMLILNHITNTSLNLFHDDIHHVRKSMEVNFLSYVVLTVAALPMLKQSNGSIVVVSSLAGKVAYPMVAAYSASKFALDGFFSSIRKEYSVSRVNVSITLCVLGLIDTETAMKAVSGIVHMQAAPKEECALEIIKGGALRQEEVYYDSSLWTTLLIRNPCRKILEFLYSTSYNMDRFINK

| IC50 [3] [µM] | IC50 [4] [µM] | SMILES | Activity [1] | Activity [2] |
| --- | --- | --- | --- | --- |
|  |  | CN[C@@H](C)C(=O)N[C@H](C(=O)N1CC[C@@H]2Oc3ccc(cc3)/C=C\NC(=O)[C@H](Cc3ccccc3)NC(=O)[C@H]21)C(C)C | inactive | inactive |
|  |  | CC(C)[C@H](NC(=O)[C@@H](C)N(C)C)C(=O)N1CC[C@@H]2Oc3ccc(cc3)/C=C\NC(=O)[C@H](Cc3ccccc3)NC(=O)[C@H]21 | inactive | inactive |
| 90.3 | 54.2 | CC(C)[C@H](NC(=O)[C@H](C)N(C)C)C(=O)N1CC[C@@H]2Oc3ccc(cc3)/C=C\NC(=O)[C@H](Cc3ccccc3)NC(=O)[C@H]21 [MAURITINE A] | inactive | inactive |
|  |  | CC(C)[C@H](NC(=O)[C@@H](C)[N+](C)(C)[O-])C(=O)N1CC[C@@H]2Oc3ccc(cc3)/C=C\NC(=O)[C@H](Cc3ccccc3)NC(=O)[C@H]21 | inactive | inactive |
|  |  | CC(C)[C@H](NC(=O)C(C)N(C)C=O)C(=O)N1CC[C@@H]2Oc3ccc(cc3)/C=C\NC(=O)[C@H](Cc3ccccc3)NC(=O)[C@H]21 (stereo not given in full) | inactive | inactive |
| 0.0186 | 0.0295 | CC1(C)[C@@H](O[C@H]2O[C@H](C(=O)O)[C@@H](O)[C@H](O)[C@H]2O[C@@H]2O[C@H](C(=O)O)[C@@H](O)[C@H](O)[C@H]2O)CC[C@]2(C)[C@H]3C(=O)C=C4[C@@H]5C[C@@](C)(C(=O)O)CC[C@]5(C)CC[C@@]4(C)[C@]3(C)CC[C@@H]12 [GLYCYRRHIZIN] |  |  |
|  |  | C/C(=N/O)C(=O)N[C@H](C(=O)N1CC[C@@H]2Oc3ccc(cc3)/C=C\NC(=O)[C@H](Cc3ccccc3)NC(=O)[C@H]21)C(C)C | inactive | inactive |
|  |  | CC(C)[C@@H](C(=O)N1CC[C@@H]2Oc3ccc(cc3)/C=C\NC(=O)[C@H](Cc3ccccc3)NC(=O)[C@H]21)N1CN(C)[C@@H](C)C1=O | inactive | inactive |
|  |  | CC(C)[C@H](NC(=O)[C@H](C)[N+](C)(C)[O-])C(=O)N1CC[C@@H]2Oc3ccc(cc3)/C=C\NC(=O)[C@H](Cc3ccccc3)NC(=O)[C@H]21 | inactive | inactive |
